Laboratory results: ChEMBL document CHEMBL3875165, “Novel broad-spectrum and long-acting parenteral cephalosporins having an acyl cyanamide moiety at the C-3 terminal: Synthesis and structure-activity relationships” (Eur J Med Chem, 2016)
≈ marks a conversion by molar mass, not a printed value.

Experiments:
[1] = tested on: Staphylococcus aureus; assay: Antibacterial activity against Staphylococcus aureus SMITH; assay type: functional
In short: (§1)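 Agar dilution MIC on Sensitivity Disk Agar-N with 2-fold serial drug dilutions. Overnight Mueller Hinton broth cultures were diluted to about 10^6 CFU/mL, and 1 µL spots were applied. Plates were incubated 20 h at 37 °C before scoring.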

[2] = tested on: Staphylococcus aureus; assay: Antibacterial activity against methicillin-resistant Staphylococcus aureus SR2030; assay type: functional
In short: (§2)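 Agar dilution on Sensitivity Disk Agar-N. Overnight Mueller Hinton broth cultures were diluted to about 10^6 CFU/mL, and 1 µL spots were placed on agar plates holding 2-fold serial dilutions of antibiotic. Plates were incubated 20 h at 37 °C and then MICs were scored.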

[3] = tested on: Staphylococcus aureus; assay: Antibacterial activity against methicillin-resistant Staphylococcus aureus SR3626; assay type: functional; in short: as §2
[4] = tested on: Escherichia coli; assay: Antibacterial activity against Escherichia coli NIHJ JC-2; assay type: functional; in short: as §1
[5] = tested on: Pseudomonas aeruginosa; assay: Antibacterial activity against Pseudomonas aeruginosa PAO1; assay type: functional; in short: as §1
[6] = tested on: Pseudomonas aeruginosa; assay: Antibacterial activity against Pseudomonas aeruginosa SA24; assay type: functional; in short: as §1
[7] = AUC (0 to infinity) in monkey at 20 mg/kg, iv administered as bolus dose by HPLC method; assay type: ADME, organism-based, Macaca mulatta; set-up: dose 20 mg/kg, time infinity, route intravenous; settings: rhesus monkey, in vivo
In short: (§3)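 Three monkeys per group received a single iv bolus of 20 mg/kg (1 mL/kg). Plasma levels were measured by HPLC. AUC0-∞, CLtot and T1/2 came from a 2-compartment fit.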

[8] = Half life in monkey at 20 mg/kg, iv administered as bolus dose by HPLC method; assay type: ADME, organism-based, Macaca mulatta; settings: rhesus monkey, in vivo; in short: as §3
[9] = Half life in mouse at 20 mg/kg, iv administered as bolus dose by band-culture bioassay; settings: in vivo
[10] = AUC (0 to infinity) in mouse at 20 mg/kg, iv administered as bolus dose by band-culture bioassay; settings: in vivo
[11] = Total clearance in monkey at 20 mg/kg, iv administered as bolus dose by HPLC method; assay type: ADME, organism-based, Macaca mulatta; settings: rhesus monkey, in vivo; in short: as §3
[12] = Protein binding in ICR mouse plasma after 30 mins by ultra-filtration method; assay type: ADME, cell-free; settings: read-out: PPB (converted)
In short: (§4)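 Mouse or monkey plasma was adjusted to pH 7 with CO2 and spiked with compound to a final 10 µg/ml. It was incubated 30 min at 37 °C, then ultrafiltered by centrifugation at 3200 rpm for 30 min at 25 °C. Free drug in the filtrate was measured by bioassay to give the bound fraction.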

[13] = Protein binding in cynomolgus monkey plasma after 30 mins by ultra-filtration method; assay type: ADME, cell-free, Macaca fascicularis; settings: read-out: PPB (converted); in short: as §4
[14] = tested on: Staphylococcus aureus; assay: Antibacterial activity against Staphylococcus aureus SMITH after 20 hrs by agar dilution method; assay type: functional; in short: as §1
[15] = tested on: Streptococcus pneumoniae; assay: Antibacterial activity against penicillin-resistant Streptococcus pneumoniae SR16675 after 20 hrs by agar dilution method; assay type: functional; settings: SR16675, 20 h; in short: as §2
[16] = tested on: Streptococcus pneumoniae; assay: Antibacterial activity against penicillin-resistant Streptococcus pneumoniae SR16750 after 20 hrs by agar dilution method; assay type: functional; settings: SR16750, 20 h; in short: as §2
[17] = tested on: Haemophilus influenzae; assay: Antibacterial activity against beta-lactamase non-producing penicillin-resistant Haemophilus influenzae SR11435 after 20 hrs by agar dilution method; assay type: functional; settings: SR11435, 20 h; in short: as §2
[18] = tested on: Haemophilus influenzae; assay: Antibacterial activity against beta-lactamase non-producing penicillin-resistant Haemophilus influenzae SR24106 after 20 hrs by agar dilution method; assay type: functional; settings: SR24106, 20 h; in short: as §2
[19] = tested on: Moraxella catarrhalis; assay: Antibacterial activity against Moraxella catarrhalis SR24290 after 20 hrs by agar dilution method; assay type: functional; settings: SR24290, 20 h; in short: as §1
[20] = tested on: Escherichia coli; assay: Antibacterial activity against Escherichia coli NIHJ JC-2 after 20 hrs by agar dilution method; assay type: functional; settings: NIHJ JC-2, 20 h; in short: as §1
[21] = tested on: Streptococcus pneumoniae; assay: Antibacterial activity against penicillin-susceptible Streptococcus pneumoniae SR16605 infected in sc dosed mouse assessed as protection against bacterial infection by measuring increase in mouse survival administered 1 and 5 hrs post infection measured after 7 days; assay type: functional
In short: (§5)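 Mouse septicemia model in six-week-old male Jcl:ICR mice (19 to 25 g). Mice were infected intraperitoneally with 0.5 mL of S. pneumoniae suspension in hog mucin. Compound was given subcutaneously 1 and 5 h after infection. Mortality was recorded over 7 days, and ED50 with 90% confidence limits was derived by the logit method.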

[22] = tested on: Streptococcus pneumoniae; assay: Antibacterial activity against penicillin-resistant Streptococcus pneumoniae SR16754 infected in sc dosed mouse assessed as protection against bacterial infection by measuring increase in mouse survival administered 1 and 5 hrs post infection measured after 7 days; assay type: functional; in short: as §5
[23] = tested on: Streptococcus pneumoniae; assay: Antibacterial activity against penicillin-susceptible Streptococcus pneumoniae SR16605 after 20 hrs by agar dilution method; assay type: functional; settings: SR16605, 20 h; in short: as §2
[24] = tested on: Streptococcus pneumoniae; assay: Antibacterial activity against penicillin-resistant Streptococcus pneumoniae SR16754 after 20 hrs by agar dilution method; assay type: functional; settings: SR16754, 20 h; in short: as §2
[25] = tested on: Streptococcus pneumoniae; assay: Potency index, ratio of Ceftriaxone MIC to compound MIC for penicillin-susceptible Streptococcus pneumoniae SR16605; assay type: functional
[26] = Total clearance in mouse at 20 mg/kg, iv administered as bolus dose by band-culture bioassay; settings: in vivo

CCO/N=C(\C(=O)N[C@@H]1C(=O)N2C(C(=O)[O-])=C(C[n+]3ccc(-c4c[nH]c(C(=O)O)c4)cc3)CS[C@H]12)c1nsc(N)n1
MIC [1]: 3.1 µg/mL (≈ 5.18 µM)
MIC [2]: 12.5 µg/mL (≈ 20.9 µM)
MIC [3]: 25 µg/mL (≈ 41.8 µM)
MIC [4]: 0.05 µg/mL (≈ 0.0835 µM)
MIC [5]: 0.8 µg/mL (≈ 1.34 µM)
MIC [6]: 0.8 µg/mL (≈ 1.34 µM)

CCO/N=C(\C(=O)N[C@@H]1C(=O)N2C(C(=O)[O-])=C(C[n+]3ccc(-c4c[nH]c(C(=O)NC#N)c4)cc3)CS[C@H]12)c1nsc(N)n1
MIC [1]: 1.6 µg/mL (≈ 2.57 µM)
MIC [2]: 12.5 µg/mL (≈ 20.1 µM)
MIC [3]: 12.5 µg/mL (≈ 20.1 µM)
MIC [4]: 0.1 µg/mL (≈ 0.161 µM)
MIC [5]: 0.8 µg/mL (≈ 1.28 µM)
MIC [6]: 0.4 µg/mL (≈ 0.642 µM)
AUC [7]: 22000 ng·h/mL
half-life [8]: 2 h
half-life [9]: 0.4 h
AUC(0-inf) [10]: 27300 ng·h/mL

CCO/N=C(\C(=O)N[C@@H]1C(=O)N2C(C(=O)[O-])=C(/C=C/C[n+]3ccc(-c4nc(/C([O-])=N/C#N)cs4)cc3)CS[C@H]12)c1csc(N)n1.[Na+]
AUC [7]: 37500 ng·h/mL
half-life [8]: 3.88 h
clearance [11]: 0.49 mL/min/kg
fraction unbound at 0.5 h [12]: 0.81
fraction unbound at 0.5 h [13]: 0.27
MIC [14]: 0.5 µg/mL
MIC [15]: 0.25 µg/mL
MIC [16]: 0.25 µg/mL
MIC [17]: 0.031 µg/mL
MIC [18]: 0.063 µg/mL
MIC [19]: 1 µg/mL
MIC [20]: 0.063 µg/mL
ED50 [21]: 0.017 mg/kg
ED50 [22]: 0.71 mg/kg
MIC [23]: 0.008 µg/mL
MIC [24]: 0.25 µg/mL
Ratio [25]: 2 - 3
half-life [9]: 0.67 h
clearance [26]: 16 mL/min/kg
AUC(0-inf) [10]: 20900 ng·h/mL

CCO/N=C(\C(=O)N[C@@H]1C(=O)N2C(C(=O)[O-])=C(C[n+]3ccc(-c4cc[nH]c4)cc3)CS[C@H]12)c1nsc(N)n1
MIC [1]: 0.4 µg/mL (≈ 0.721 µM)
MIC [2]: 1.6 µg/mL (≈ 2.88 µM)
MIC [3]: 6.3 µg/mL (≈ 11.4 µM)
MIC [4]: 0.02 µg/mL (≈ 0.0361 µM)
MIC [5]: 0.8 µg/mL (≈ 1.44 µM)
MIC [6]: 0.8 µg/mL (≈ 1.44 µM)

CCO/N=C(\C(=O)N[C@@H]1C(=O)N2C(C(=O)[O-])=C(/C=C/C[n+]3cccc4cc(/C([O-])=N/C#N)ccc43)CS[C@H]12)c1csc(N)n1.[Na+]
AUC [7]: 8200 ng·h/mL
half-life [8]: 1.74 h
clearance [11]: 2.08 mL/min/kg
fraction unbound at 0.5 h [12]: 0.9
fraction unbound at 0.5 h [13]: 0.63
MIC [14]: 0.25 µg/mL
MIC [15]: 0.25 µg/mL
MIC [16]: 0.5 µg/mL
MIC [17]: 0.031 µg/mL
MIC [18]: 0.125 µg/mL
MIC [19]: 0.5 µg/mL
MIC [20]: 0.125 µg/mL
half-life [9]: 0.95 h
clearance [26]: 25.7 mL/min/kg
AUC(0-inf) [10]: 12900 ng·h/mL

CCO/N=C(\C(=O)N[C@@H]1C(=O)N2C(C(=O)[O-])=C(/C=C/C[n+]3ccc4c(/C([O-])=N\C#N)cccc4c3)CS[C@H]12)c1csc(N)n1.[Na+]
AUC [7]: 10600 ng·h/mL
half-life [8]: 1.52 h
clearance [11]: 1.59 mL/min/kg
fraction unbound at 0.5 h [12]: 0.97
fraction unbound at 0.5 h [13]: 0.42
MIC [14]: 0.5 µg/mL
MIC [15]: 0.25 µg/mL
MIC [16]: 0.5 µg/mL
MIC [17]: 0.063 µg/mL
MIC [18]: 0.125 µg/mL
MIC [19]: 2 µg/mL
MIC [20]: 0.125 µg/mL
half-life [9]: 0.73 h
clearance [26]: 23.5 mL/min/kg
AUC(0-inf) [10]: 14200 ng·h/mL

CO/N=C(\C(=O)N[C@@H]1C(=O)N2C(C(=O)[O-])=C(C[n+]3ccn4ncccc43)CS[C@H]12)c1nsc(N)n1 [CEFOZOPRAN]
MIC [1]: 0.8 µg/mL (≈ 1.55 µM)
MIC [2]: 12.5 µg/mL (≈ 24.2 µM)
MIC [3]: 50 µg/mL (≈ 97 µM)
MIC [4]: 0.05 µg/mL (≈ 0.097 µM)
MIC [5]: 0.8 µg/mL (≈ 1.55 µM)
MIC [6]: 0.4 µg/mL (≈ 0.776 µM)
AUC [7]: 15000 ng·h/mL
half-life [8]: 1.2 h
half-life [9]: 0.4 h
AUC(0-inf) [10]: 30300 ng·h/mL

CO/N=C(\C(=O)N[C@@H]1C(=O)N2C(C(=O)O)=C(CSc3nc(=O)c(=O)[nH]n3C)CS[C@H]12)c1csc(N)n1 [CEFTRIAXONE]
AUC [7]: 21900 ng·h/mL
half-life [8]: 1.95 h
clearance [11]: 0.77 mL/min/kg
fraction unbound at 0.5 h [12]: 0.06
fraction unbound at 0.5 h [13]: 0.05
MIC [14]: 2 µg/mL (≈ 3.61 µM)
MIC [15]: 1 µg/mL (≈ 1.8 µM)
MIC [16]: 2 µg/mL (≈ 3.61 µM)
MIC [17]: 0.125 µg/mL (≈ 0.225 µM)
MIC [18]: 0.25 µg/mL (≈ 0.451 µM)
MIC [19]: 1 µg/mL (≈ 1.8 µM)
MIC [20]: 0.125 µg/mL (≈ 0.225 µM)
ED50 [21]: 0.11 mg/kg
ED50 [22]: 5.65 mg/kg
MIC [23]: 0.016 µg/mL (≈ 0.0289 µM)
MIC [24]: 1 µg/mL (≈ 1.8 µM)
half-life [9]: 0.64 h
clearance [26]: 5.49 mL/min/kg
AUC(0-inf) [10]: 60800 ng·h/mL
